Data: paper PMC12415690 (RSC Advances, 2025)
In brackets after ≈: the same amount, converted by molar mass.

Experiments:
M.tb H37Rv = settings: M.tb H37Rv; cited from earlier work
S. aureus (ATCC 23235) = experiment: Antibacterial zone of inhibition; type: cell-based; settings: Staphylococcus aureus, ATCC23235, read-out: Zone of inhibition in mm, S. aureus (ATCC 23235)
Summary of the method: (§1)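 Sterilised nutrient agar, […], was seeded with 18–24 h bacterial subcultures, mixed and poured into Petri dishes. Once the agar set, 6 mm wells were cut with a sterile cork borer and filled with test compound dissolved in DMSO at 100 μg mL−1. Plates were incubated at 37 °C for 24–48 h, and inhibition zones around each well were measured in mm. Ciprofloxacin was the reference standard.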

[1] = test system: M. tuberculosis H37Rv strain (ATCC 27294); experiment: Antitubercular activity, microplate Alamar Blue assay; type: cell-based; settings: Mycobacterium tuberculosis, ATCC27294|H37RV, read-out: MIC μM
B. subtilis (ATCC 6051) = experiment: Antibacterial zone of inhibition; type: cell-based, Bacillus subtilis; settings: 100 μg mL^−1; for zone of inhibition at 100 µg/mL: Bacillus subtilis, ATCC6051, read-out: Zone of inhibition in mm, B. subtilis (ATCC 6051), Gram positive; for Zone of inhibition in mm, B. subtilis (ATCC 6051): Gram positive
Summary of the method: as §1

E. coli (ATCC 25922) = experiment: Antibacterial zone of inhibition; type: cell-based; settings: Escherichia coli, ATCC25922, read-out: Zone of inhibition in mm, E. coli (ATCC 25922)
Summary of the method: as §1

[2] = test system: P. aeruginosa (ATCC 27853); experiment: Antibacterial zone of inhibition; type: cell-based; settings: Pseudomonas aeruginosa, ATCC27853, read-out: Zone of inhibition in mm, P. aeruginosa (ATCC 27853)
Summary of the method: as §1

| SMILES | MIC (M.tb H37Rv) [µM] | zone of inhibition at 100 µg/mL (S. aureus (ATCC 23235)) [mm] | Cytotoxicity in VERO cells (VERO cell lines) | MIC [1] [µM] | zone of inhibition at 100 µg/mL (B. subtilis (ATCC 6051)) [mm] | Zone of inhibition in mm, B. subtilis (ATCC 6051) (B. subtilis (ATCC 6051)) [mm] | zone of inhibition at 100 µg/mL (E. coli (ATCC 25922)) [mm] | zone of inhibition at 100 µg/mL [2] [mm] |
| --- | --- | --- | --- | --- | --- | --- | --- | --- |
| CCOC(=O)c1sc(N/N=C/c2ccccc2O)nc1C [(E)-ethyl 2-(2-(2-hydroxybenzylidene)hydrazinyl-4-methylthiazole-5-carboxylate] | 25 (≈ 7.63 µg/mL) |  |  |  |  |  |  |  |
| CCOC(=O)c1sc(N/N=C(\C)c2ccccn2)nc1C [(E)-ethyl 4-methyl-(2-(1-(pyridin-2-yl)ethylidene)hydrazinyl)thiazole-5-carboxylate] | 12.5 (≈ 3.8 µg/mL) |  |  |  |  |  |  |  |
| CCOC(=O)c1sc(N/N=C/c2c(-c3ccc(OC)cc3)nc3ncccn23)nc1C [Compound K2, Ethyl(E)-2-(2-((2-(4-methoxyphenyl)imidazo[1,2-a]pyrimidin-3-yl)methylene)hydrazineyl)-4-methylthiazole-5-carboxylate] |  | 15 | non-toxic profiles | 3.66 (≈ 1.6 µg/mL) | 15 to 20 | 15 | 18 | 18 |
| CCOC(=O)c1sc(N/N=C/c2c(-c3ccc(F)cc3)nc3ncccn23)nc1C [Compound K3, Ethyl(E)-2-(2-((2-(4-fluorophenyl)imidazo[1,2-a]pyrimidin-3-yl)methylene)hydrazineyl)-4-methylthiazole-5-carboxylate] |  | 17 | non-toxic profiles | 3.77 (≈ 1.6 µg/mL) | 13 |  | 20 | 11 |
| CCOC(=O)c1sc(N/N=C/c2c(-c3ccc(Cl)cc3)nc3ncccn23)nc1C [Compound K4, Ethyl(E)-2-(2-((2-(4-chlorophenyl)imidazo[1,2-a]pyrimidin-3-yl)methylene)hydrazineyl)-4-methylthiazole-5-carboxylate] |  | 13 |  | 14.2 (≈ 6.26 µg/mL) | 14 |  | 20 | 11 |
| CCOC(=O)c1sc(N/N=C/c2c(-c3ccc(Br)cc3)nc3ncccn23)nc1C [Compound K5, Ethyl(E)-2-(2-((2-(4-bromophenyl)imidazo[1,2-a]pyrimidin-3-yl)methylene)hydrazineyl)-4-methylthiazole-5-carboxylate] |  | 11 |  | 12.9 (≈ 6.27 µg/mL) | 13 |  | 14 | 13 |
| CCOC(=O)c1sc(N/N=C/c2c(-c3ccc(C#N)cc3)nc3ncccn23)nc1C [Compound K6, Ethyl(E)-2-(2-((2-(4-cyanophenyl)imidazo[1,2-a]pyrimidin-3-yl)methylene)hydrazineyl)-4-methylthiazole-5-carboxylate] |  | 17 |  | 29 (≈ 12.5 µg/mL) | 14 |  | 10 | 15 |
| CCOC(=O)c1cnc(N/N=C/c2c(-c3ccc(C)cc3)nc3ncccn23)s1 [Compound K8, Ethyl(E)-2-(2-((2-(p-tolyl)imidazo[1,2-a]pyrimidin-3-yl)methylene)hydrazineyl)thiazole-5-carboxylate] |  | 12 |  | 7.68 (≈ 3.12 µg/mL) |  |  | 17 | 19 |
| CCOC(=O)c1cnc(N/N=C/c2c(-c3ccccc3)nc3ncccn23)s1 [Compound K14, Ethyl(E)-2-(2-((2-phenylimidazo[1,2-a]pyrimidin-3-yl)methylene)hydrazineyl)thiazole-5-carboxylate] |  | 15 |  | 31.9 (≈ 12.5 µg/mL) | 14 |  | 12 | 15 |
| CC(=O)c1sc(N/N=C/c2c(-c3ccc(C)cc3)nc3ncccn23)nc1C [Compound K15, (E)-1-(4-methyl-2-(2-((2-(p-tolyl)imidazo[1,2-a]pyrimidin-3-yl)methylene)hydrazineyl)thiazol-5-yl)ethan-1-one] |  | 12 |  | 32 (≈ 12.5 µg/mL) | 13 |  | 15 | 14 |
| COc1ccc(-c2nc3ncccn3c2/C=N/Nc2nc(C)c(C(C)=O)s2)cc1 [Compound K16, (E)-1-(2-(2-((2-(4-methoxyphenyl)imidazo[1,2-a]pyrimidin-3-yl)methylene)hydrazineyl)-4-methylthiazol-5-yl)ethan-1-one] |  | 18 |  | 30.8 (≈ 12.5 µg/mL) |  |  |  | 11 |
| CC(=O)c1sc(N/N=C/c2c(-c3ccc(F)cc3)nc3ncccn23)nc1C [Compound K17, (E)-1-(2-(2-((2-(4-fluorophenyl)imidazo[1,2-a]pyrimidin-3-yl)methylene)hydrazineyl)-4-methylthiazol-5-yl)ethan-1-one] |  | 20 |  | 7.91 (≈ 3.12 µg/mL) | 14 |  |  | 11 |
| CC(=O)c1sc(N/N=C/c2c(-c3ccc(Cl)cc3)nc3ncccn23)nc1C [Compound K18, (E)-1-(2-(2-((2-(4-chlorophenyl)imidazo[1,2-a]pyrimidin-3-yl)methylene)hydrazineyl)-4-methylthiazol-5-yl)ethan-1-one] |  | 18 |  | 30.5 (≈ 12.5 µg/mL) | 15 to 20 | 15 | 15 | 12 |
| CC(=O)c1sc(N/N=C/c2c(-c3ccc(Br)cc3)nc3ncccn23)nc1C [Compound K19, (E)-1-(2-(2-((2-(4-bromophenyl)imidazo[1,2-a]pyrimidin-3-yl)methylene)hydrazineyl)-4-methylthiazol-5-yl)ethan-1-one] |  | 12 |  | 13.8 (≈ 6.27 µg/mL) | 12 |  |  | 20 |
| CC(=O)c1sc(N/N=C/c2c(-c3ccc(C#N)cc3)nc3ncccn23)nc1C [Compound K20, (E)-4-(3-((2-(5-acetyl-4-methylthiazol-2-yl)hydrazineylidene)methyl)imidazo[1,2-a]pyrimidin-2-yl)benzonitrile] |  | 17 |  | 15.6 (≈ 6.25 µg/mL) | 15 to 20 | 15 | 14 | 12 |
| CC(=O)c1sc(N/N=C/c2c(-c3ccccc3)nc3ncccn23)nc1C [Compound K21, (E)-1-(4-methyl-2-(2-((2-phenylimidazo[1,2-a]pyrimidin-3-yl)methylene)hydrazineyl)thiazol-5-yl)ethan-1-one] |  | 19 |  | 33.2 (≈ 12.5 µg/mL) | 13 |  |  |  |
| CCOC(=O)/C=C1/SC(N/N=C/c2c(-c3ccc(C)cc3)nc3ncccn23)=NC1=O [Compound K22, Ethyl(E)-2-(4-oxo-2-(2-((E)-(2-(p-tolyl)imidazo[1,2-a]pyrimidin-3-yl)methylene) hydrazineyl)thiazol-5(4H)-ylidene)acetate] |  | 15 |  | 28.8 (≈ 12.5 µg/mL) | 15 to 20 | 15 | 24 | 13 |
| CCOC(=O)/C=C1/SC(N/N=C/c2c(-c3ccc(OC)cc3)nc3ncccn23)=NC1=O [Compound K23, Ethyl(E)-2-(2-(2-((E)-(2-(4-methoxyphenyl)imidazo[1,2-a]pyrimidin-3-yl)methylene) hydrazineyl)-4-oxothiazol-5(4H)-ylidene)acetate] |  | 16 |  | 111 (≈ 50 µg/mL) |  |  | 24 | 18 |
| CCOC(=O)/C=C1/SC(N/N=C/c2c(-c3ccc(F)cc3)nc3ncccn23)=NC1=O [Compound K24, Ethyl(E)-2-(2-(2-((E)-(2-(4-fluorophenyl)imidazo[1,2-a]pyrimidin-3-yl)methylene) hydrazineyl)-4-oxothiazol-5(4H)-ylidene)acetate] |  |  |  | 28.5 (≈ 12.5 µg/mL) |  |  |  |  |
| CCOC(=O)/C=C1/SC(N/N=C/c2c(-c3ccc(Cl)cc3)nc3ncccn23)=NC1=O [Compound K25, Ethyl(E)-2-(2-(2-((E)-(2-(4-chlorophenyl)imidazo[1,2-a]pyrimidin-3-yl)methylene) hydrazineyl)-4-oxothiazol-5(4H)-ylidene)acetate] |  | 21 |  | 55 (≈ 25 µg/mL) | 15 to 20 | 20 | 21 | 20 |
| CCOC(=O)/C=C1/SC(N/N=C/c2c(-c3ccc(Br)cc3)nc3ncccn23)=NC1=O [Compound K26, Ethyl(E)-2-(2-(2-((E)-(2-(4-bromophenyl)imidazo[1,2-a]pyrimidin-3-yl)methylene) hydrazineyl)-4-oxothiazol-5(4H)-ylidene)acetate] |  | 15 |  | 50.2 (≈ 25.1 µg/mL) | 15 |  |  |  |
| NC(=O)c1cnccn1 [PZA, pyrazinamide, reference compound] |  |  |  | 25.3 (≈ 3.12 µg/mL) |  |  |  |  |
| [H]/N=C(/N)N[C@H]1[C@H](O)[C@@H](O)[C@H](O[C@@H]2O[C@@H](C)[C@](O)(C=O)[C@H]2O[C@@H]2O[C@@H](CO)[C@H](O)[C@@H](O)[C@@H]2NC)[C@@H](N/C(N)=N\[H])[C@@H]1O [STM, streptomycin, reference compound] |  |  |  | 10.7 (≈ 6.25 µg/mL) |  |  |  |  |
